From PubChem
This is a sample that favours compounds with a hit; in the whole collection about 3.1% have one here.
KCNQ1 act: potentiators or activators of KCNQ1 channel, primary screen, cell-based, thallium flux, high-throughput; Potassium voltage-gated channel subfamily KQT member 1 (Homo sapiens), P51787; CHO-K1 KCNQ1, thallium flux FluxOR fluorescence; active compounds read high; B-score at 10 µM; actives 0.35% (n = 310,000);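 active = fluorescence ratio B-score, a plate-corrected score, at least three library SD, with initial intensity B-score within 5 SD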
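Assay system: CHO-K1 cells stably expressing KCNQ1; Medium: assay buffer with matched DMSO; Also added: K+/Tl+ depolarizing stimulus; Dosing: single dose; Timing: dye 90 min, compound 20 min, room temperature; Measured by: kinetic FluxOR thallium fluorescence, 10-s 1-Hz baseline, 110-s post-stimulus read; Read-out: peak-minus-minimum fluorescence over initial fluorescence, negative-control normalized, B-scored.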
hERG protect: hERG rescue from dofetilide block, primary screen, cell-based, CHO-hERG, FluxOR thallium flux, dofetilide IC70; Voltage-gated inwardly rectifying potassium channel KCNH2 (Homo sapiens), Q12809; dofetilide IC70 present; activation (rescue from dofetilide block), less the hit threshold, % at 10 µM; actives 0.51% (n = 310,000); AID 1511, 2009;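 active = activation above the mean of controls blocked by dofetilide plus 5 SD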;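 also: thallium influx through hERG after potassium depolarization seen as dye fluorescence rise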
KCNK9 inh: KCNK9 potassium channel inhibitors, primary screen, HEK293 cells, thallium flux. Potassium channel subfamily K member 9 (Homo sapiens), Q9NPC2. FluxOR thallium flux fluorescence; active compounds read low. B-score at 10 µM. actives 1.2% (n = 310,000);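 active = ratio B-score over 3 SD below the library mean, with starting fluorescence within 5 SD of its mean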;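 also: negative B-score means less thallium flux so channel inhibition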
KCNK3 block: human KCNK3 channel inhibitors, primary screen, CHO cells, FluxOR thallium flux, B-score; actives 0.84% (n = 340,000); FluxOR fluorescence; active compounds read low; B-score at 10 µM; Potassium channel subfamily K member 3 (Homo sapiens), O14649;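 active = B-score under library mean minus 4 SD, starting fluorescence ratio at most library mean plus 5 SD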;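 also: more negative B-score means stronger inhibition of thallium flux through KCNK3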
Target sequence (O14649 whole entry, looked up): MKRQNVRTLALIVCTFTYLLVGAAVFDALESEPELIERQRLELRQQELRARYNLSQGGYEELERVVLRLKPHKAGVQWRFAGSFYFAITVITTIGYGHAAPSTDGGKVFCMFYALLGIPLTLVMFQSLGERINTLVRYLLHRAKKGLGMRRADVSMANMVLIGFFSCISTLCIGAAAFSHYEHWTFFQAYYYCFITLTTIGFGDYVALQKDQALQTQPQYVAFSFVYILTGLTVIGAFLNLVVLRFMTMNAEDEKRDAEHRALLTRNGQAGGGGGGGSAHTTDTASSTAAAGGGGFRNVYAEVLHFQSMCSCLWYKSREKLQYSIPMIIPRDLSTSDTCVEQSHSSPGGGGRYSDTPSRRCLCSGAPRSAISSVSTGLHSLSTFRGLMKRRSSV
KCNQ1 block: inhibitors of human KCNQ1 channel, primary screen, cell-based, thallium flux, high-throughput. actives 1.3% (n = 310,000). B-score at 10 µM. Potassium voltage-gated channel subfamily KQT member 1 (Homo sapiens), P51787. AID 2642, 2010. CHO-K1 KCNQ1, FluxOR thallium flux fluorescence; active compounds read high;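 active = compounds whose thallium flux B-score, printed positive for inhibition, exceeds three library SD while starting fluorescence stays within three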;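 also: channel opened by potassium depolarization with thallium stimulus after 20 min compound exposure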
Numbers without * were called inactive; i = inactive; x = no result given.

SMILES	KCNQ1 act	hERG protect	KCNK9 inh	KCNK3 block	KCNQ1 block
Cc1nnc(N2C(=O)C(=O)/C(=C(\O)c3ccc4c(c3)CC(C)O4)C2c2ccccc2)s1 (configuration not stated)	i	-2.9	i	i	i
Clc1ccc(-c2c[n+](Cc3ccc(Cl)cc3Cl)c3n2CCCCC3)cc1	i	-20.3	i	i	7*
COC(=O)c1ccc(CO/N=C/c2ccc(OC)cc2)o1	i	-5.1	i	i	i
CN(Cc1ccccc1)S(=O)(=O)c1ccc(NC(=O)C2CCCO2)cc1 (configuration not stated)	i	-8.7	i	i	i
CN(C)Cc1cc2ccccc2c2c1COC2	i	-9.6	i	i	i
COc1ccc2nc(N3CCCCC3)c(/C=C3\SC(=S)NC3=O)cc2c1	i	7.4*	i	i	i
COc1ccc(CCN2CC(C(=O)NCCc3ccccc3C(F)(F)F)CCC2=O)cc1 (configuration not stated)	i	-12.1	i	i	i
O=C1/C(=C\c2ccc(Br)o2)Cc2ccccc21	i	-5.3	-9.9*	i	i
Cc1ccc(C(=O)Nc2nc(-c3ccccn3)cs2)o1	i	-6.6	i	i	i
CC1(C)CC(=O)CC(=NCC(=O)O)C1	i	4.7*	i	i	i
COc1ccccc1-c1nnc(SCC(=O)Nc2nc(-c3ccccc3)cs2)n1C	i	6.1*	i	i	i
O=C(NC(=S)N1CCN(c2ccc(F)cc2)CC1)c1cccs1	13*	15.5*	i	i	i
CCOc1ccccc1N1CCN(C(=O)c2cc(-c3cc(OC)ccc3OC)nc3ccccc23)CC1	i	-18.5	i	i	6*
FC(F)(F)c1cc(-c2ccco2)nc(NCc2ccccc2)n1	i	-29.3	i	i	i
CC(=O)O[C@H]1C[C@@]2(O)[C@@H](OC(=O)c3ccccc3)C3[C@@](C)([C@@H](O)C[C@H]4OC[C@@]34OC(C)=O)[C@@H](O)[C@H](OC(C)=O)C(=C1C)C2(C)C (some centres not stated)	i	-4.5	i	i	i
COc1ccc2nc(SCC(=O)NCc3ccccc3)[nH]c2c1	i	-3.4	i	i	i
O=C(C[n+]1cc(-c2ccccc2)n2c1CCCCC2)c1ccc(Cl)cc1	i	-9.0	i	i	i
COc1cc(C)nc(NCc2ccccc2)n1	i	1.8	i	i	i
CCCCCCCCN1[C@@H](CC(=O)O)c2cc(C(F)(F)F)ccc2S1(=O)=O	i	-6.5	i	i	i
COc1ccc(/C=C/C(=O)C(C)(C)C)cc1OC	i	-1.0	i	i	i
NC(=O)N/N=C/c1cn(-c2ccccc2)nc1-c1cccnc1	i	-6.7	i	x	i
COC(=O)c1ccccc1NC(=O)CN1CCN(c2ccccn2)CC1	i	-2.6	i	i	i
N#CC1=C(N)NC(SCC(=O)c2ccc(Cl)cc2)=C(C#N)C12CCCC2	i	-27.2	i	i	7*
Fc1ccccc1OCCCCSc1ncccn1	i	-14.1	i	i	i
O=[N+]([O-])c1ccc(N/N=C2\CC3CC=CC23)c([N+](=O)[O-])c1 (configuration not stated)	i	-15.4	i	i	9*
SMILES	KCNQ1 act	hERG protect	KCNK9 inh	KCNK3 block	KCNQ1 block
Cc1ccc(S(=O)(=O)CCC(=O)OCc2nnc(-c3ccc([N+](=O)[O-])cc3)o2)cc1	x	x	x	i	x
COc1cccc2cc(C(C)N(CCCN3CCOCC3)C(=S)Nc3c(C)cccc3C)oc12 (configuration not stated)	i	-8.1	i	i	i
COc1cccc(C2c3cc4c(cc3OC(NNC(N)=O)C2C)OCO4)c1O (configuration not stated)	x	x	x	i	x
COc1cc(OC)c(OC)cc1/C=N/n1c(COc2ccccc2)n[nH]c1=S	i	-9.2	i	i	i
Cc1ccc(S(=O)(=O)c2c(N)n(NC(=O)c3ccccc3C)c3nc4ccccc4nc23)cc1	i	-16.7	i	-8.79*	i
COc1ccccc1/C=C1\SC(=S)N(CCC(=O)NNC(=O)c2ccccc2O)C1=O	i	-27.9	i	i	6*
O=[N+]([O-])c1ccccc1CN1CCN(S(=O)(=O)Cc2ccccc2)CC1	i	-2.8	i	i	i
O=C(NCc1ccccc1)NC1CCS(=O)(=O)C1 (configuration not stated)	i	0.8	i	i	i
CC(C)=CCC/C(C)=C/COc1c2occc2cc2ccc(=O)oc12	x	x	x	-9.82*	x
COC(=O)c1cc2sccc2n1Cc1ccc(C)cc1	i	-10.0	-7.96*	i	i
COc1cc(OC)c(NC(=S)Nc2cc(Cl)cc(Cl)c2)cc1Cl	i	-10.7	i	i	10*
Cc1ccc(S(=O)(=O)NC(=NCc2ccccc2)c2ccc(F)cc2)cc1	i	-2.6	i	i	i
CCC(C)(C)c1ccc(OCCCC[n+]2ccc(C)cc2)c(C(C)(C)CC)c1	i	-24.6	-7.73*	x	7*
O=C(NCC1CC1)c1onc(CSc2ccc(F)c(F)c2)c1C(=O)NCC1CC1	i	-10.2	i	i	i
Cc1ccc(C(=O)N/N=C\c2ccc(Br)o2)o1	i	-9.7	i	i	i
CCCCNC(=O)c1sc(=S)n2c1[nH]c(=O)c1ccc(C(=O)NCCc3ccc(OC)c(OC)c3)cc12	i	-20.1	i	-10.3*	i
COc1cccc(C(C[N+](=O)[O-])c2c(C)[nH]n(-c3ccccc3)c2=O)c1 (configuration not stated)	i	-21.9	i	i	8*
COc1ccc(OC)c(NC(=S)N2CCC(C(O)(c3ccccc3)c3ccccc3)CC2)c1	44*	-5.2	i	i	i
O=C(O)c1ccccc1N/N=C/C1=C(N2CCOCC2)C(=C\c2ccccc2)/CC1	i	-22.5	i	i	9*
S=c1[nH]cnc2sc(-c3ccccc3)cc12	132*	18.6*	i	i	i
O=C(O)CN1C(=O)/C(=C\c2cc(Br)ccc2OCc2ccccc2Cl)SC1=S	i	-9.9	i	i	i
O=C(COC(=O)/C=C/c1ccccc1)NCC1CCCO1 (configuration not stated)	i	-6.4	i	i	i
O=C(CNC(=O)c1ccc(Cl)cc1Cl)OCCOc1ccccc1F	x	x	x	i	x
COCCOc1cc(NC(=O)c2cccc(OC)c2)c(Cl)cc1Cl	i	-5.0	i	i	i
